According to ChEMBL document CHEMBL2021927, “Synthesis and evaluation of the cytotoxicities of tetraindoles: observation that the 5-hydroxy tetraindole (SK228) induces G₂ arrest and apoptosis in human breast cancer cells” (J Med Chem, 2012):
Activity calls are given as the source filed them. The rule behind the calls is not given here.

Key:
[1] = system: MDA-MB-231; assay: Induction of apoptosis in human MDA-MB-231 cells assessed as caspase 3 cleavage after 24 to 48 hrs by Western blot analysis; assay type: functional, cell-based
In short: (§1)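 MDA-MB-231 cells treated with 0.2, 0.4 or 0.8 μM for 24 and 48 h. Attached and floating cells were lysed in RIPA-type buffer with protease inhibitors, and protein was quantified by BCA. Equal protein was run on 10%/15% SDS-PAGE and transferred to nitrocellulose. Blots were probed 1 h at room temperature for phospho-cdc2, cyclin B1, caspase-3, bak/bcl-2 or actin loading control, with HRP secondary and ECL detection.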

[2] = system: MDA-MB-231; assay: Increase in cyclin B1 expression in human MDA-MB-231 cells after 48 hrs by Western blot analysis; assay type: functional, cell-based; in short: as §1
[3] = system: MDA-MB-231; assay: Induction of apoptosis in human MDA-MB-231 cells assessed as increase in early apoptotic cells at 0.4 uM by annexinV propidium iodide staining-based flow cytometric analysis; assay type: functional, cell-based; details: TDE = time-dependent effect
In short: (§2)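 MDA-MB-231 cells treated with 0.4 μM, washed twice in PBS and stained with annexin V-FITC/propidium iodide. Populations scored as viable (both negative), early apoptotic (annexin V positive, PI negative) or late apoptotic/dead (both positive).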

[4] = system: MDA-MB-231; assay: Cell cycle arrest in human MDA-MB-231 cells at accumulation at subG1 phase at 0.8 uM after 48 hrs by propidium iodide staining-based flow cytometric analysis (reference value: 3%); assay type: functional
[5] = system: MCF7; assay: Ratio of IC50 for cyclic tetramer to compound for human MCF7 cells after 48 hrs by MTT assay; assay type: functional
[6] = system: MDA-MB-231; assay: Ratio of IC50 for cyclic tetramer to compound for human MDA-MB-231 cells after 48 hrs by MTT assay; assay type: functional
[7] = system: SW48; assay: Selectivity ratio of IC50 for human Detroit 551 cells to IC50 for human SW48 cells
[8] = system: Detroit 551; assay: Growth inhibition of human Detroit 551 cells after 48 hrs by MTT assay; assay type: cell-based; details: Detroit 551, 48 h
[9] = system: MDA-MB-231; assay: Induction of apoptosis in human MDA-MB-231 cells assessed as bcl-2 protein level after 24 to 48 hrs by Western blot analysis; assay type: functional, cell-based; in short: as §1
[10] = system: MCF7; assay: Selectivity ratio of IC50 for human Detroit 551 cells to IC50 for human MCF7 cells
[11] = system: SW480; assay: Selectivity ratio of IC50 for human Detroit 551 cells to IC50 for human SW480 cells
[12] = system: MDA-MB-231; assay: Cell cycle arrest in human MDA-MB-231 cells at accumulation at G1 phase at 0.8 uM after 48 hrs by propidium iodide staining-based flow cytometric analysis (reference value: 45%); assay type: functional
[13] = system: Detroit 551; assay: Selectivity ratio of IC50 for human Detroit 551 cells to IC50 for human SW620 cells
[14] = system: MDA-MB-231; assay: Induction of apoptosis in human MDA-MB-231 cells assessed as PARP cleavage after 24 to 48 hrs by Western blot analysis; assay type: functional, cell-based
[15] = system: MCF7; assay: Selectivity ratio of IC50 for human MT10 cells to IC50 for human MCF7 cells
In short: (§3)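 Ratio of the IC50 in normal M10 cells to the IC50 in each cancer line. […] The paper reports the fold difference as the normal-cell to tumour-cell IC50 ratio.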

[16] = system: A549; assay: Selectivity ratio of IC50 for human MT10 cells to IC50 for human A549 cells; in short: as §3
[17] = system: MDA-MB-231; assay: Increase in cdc2 phosphorylation at Tyr15 expression in human MDA-MB-231 cells after 24 hrs by Western blot analysis; assay type: functional, cell-based; in short: as §1
[18] = Growth inhibition of human U87MG cells after 48 hrs by MTT assay; assay type: functional, cell-based, U-87MG ATCC; details: U-87 MG
[19] = Growth inhibition of human Detroit 551 cells at 20 uM after 48 hrs by MTT assay; assay type: cell-based; details: read-out: GI
In short: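 MTT viability assay with 48 h exposure at a single 20 μM concentration. Result given as percent inhibition of cell growth; n = 3.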

[20] = system: SW480; assay: Selectivity ratio of IC50 for human MT10 cells to IC50 for human SW480 cells; in short: as §3
[21] = Selectivity ratio of IC50 for human MT10 cells to IC50 for human U87MG cells; assay type: ADME, cell-based, U-87MG ATCC; details: MT10 cells and U87MG cells, read-out: Ratio IC50; in short: as §3
[22] = system: SW48; assay: Growth inhibition of human SW48 cells after 48 hrs by MTT assay; assay type: functional, cell-based; details: SW48, 48 h
[23] = system: MDA-MB-231; assay: Induction of apoptosis in human MDA-MB-231 cells assessed as increase in late apoptotic cells at 0.4 uM by annexinV propidium iodide staining-based flow cytometric analysis; assay type: functional, cell-based; details: TDE = time-dependent effect; in short: as §2
[24] = system: MDA-MB-231; assay: Decrease in cyclin B1 expression in human MDA-MB-231 cells at 0.8 uM after 48 hrs by Western blot analysis; assay type: functional, cell-based; in short: as §1
[25] = system: MDA-MB-468; assay: Selectivity ratio of IC50 for human Detroit 551 cells to IC50 for human MDA-MB-468 cells
[26] = system: MDA-MB-361; assay: Selectivity ratio of IC50 for human Detroit 551 cells to IC50 for human MDA-MB-361 cells
[27] = system: MDA-MB-231; assay: Selectivity ratio of IC50 for human MT10 cells to IC50 for human MDA-MB-231 cells; in short: as §3
[28] = system: MDA-MB-361; assay: Selectivity ratio of IC50 for human MT10 cells to IC50 for human MDA-MB-361 cells; in short: as §3
[29] = system: Detroit 551; assay: Selectivity ratio of IC50 for human Detroit 551 cells to IC50 for human U87MG cells
[30] = Growth inhibition of human M10 cells after 48 hrs by MTT assay; assay type: cell-based; details: M10, 48 h
[31] = system: SW480; assay: Growth inhibition of human SW480 cells after 48 hrs by MTT assay; assay type: functional, cell-based; details: SW480, 48 h
[32] = Selectivity ratio of IC50 for human MT10 cells to IC50 for human SW620 cells; assay type: ADME, cell-based, SW-620; details: MT10 cells and SW620 cells; in short: as §3
[33] = system: MDA-MB-468; assay: Selectivity ratio of IC50 for human MT10 cells to IC50 for human MDA-MB-468 cells; in short: as §3
[34] = system: SW48; assay: Selectivity ratio of IC50 for human MT10 cells to IC50 for human SW48 cells; in short: as §3
[35] = system: MDA-MB-231; assay: Cell cycle arrest in human MDA-MB-231 cells at accumulation at G2/M phase at 0.8 uM after 48 hrs by propidium iodide staining-based flow cytometric analysis (reference value: 32%); assay type: functional
[36] = system: MDA-MB-231; assay: Selectivity ratio of IC50 for human Detroit 551 cells to IC50 for human MDA-MB-231 cells
[37] = system: MDA-MB-231; assay: Increase in cdc2 phosphorylation at Tyr15 expression in human MDA-MB-231 cells after 48 hrs by Western blot analysis; assay type: functional, cell-based; in short: as §1
[38] = system: MDA-MB-231; assay: Cell cycle arrest in human MDA-MB-231 cells at accumulation at subG1 phase at 0.8 uM after 24 hrs by propidium iodide staining-based flow cytometric analysis (reference value: 2%); assay type: functional
[39] = system: A549; assay: Growth inhibition of human A549 cells after 48 hrs by MTT assay; assay type: functional, cell-based; details: A549, 48 h
[40] = system: MDA-MB-231; assay: Growth inhibition of human MDA-MB-231 cells after 48 hrs by MTT assay; assay type: functional, cell-based
[41] = system: MDA-MB-231; assay: Increase in cyclin B1 expression in human MDA-MB-231 cells after 24 hrs by Western blot analysis; assay type: functional, cell-based; in short: as §1
[42] = system: SW-620; assay: Growth inhibition of human SW620 cells after 48 hrs by MTT assay; assay type: functional, cell-based; details: SW-620, 48 h

Compound: Oc1ccc2[nH]cc(C(c3ccc(C(c4c[nH]c5ccc(O)cc45)c4c[nH]c5ccc(O)cc45)cc3)c3c[nH]c4ccc(O)cc34)c2c1
- Activity [1]: Dose-dependent effect
- Activity [2]: Dose-dependent effect
- Activity [3]: tde
- Activity [4]: 21%
- Ratio IC50 [5]: 2
- Ratio IC50 [6]: 2
- Ratio IC50 [7]: > 22.7
- IC50 [8]: > 20000 nM
- Activity [9]: Dose-dependent effect
- Ratio IC50 [10]: > 22.7
- Ratio IC50 [11]: > 54
- Activity [12]: 25%
- Ratio IC50 [13]: > 20
- Activity [14]: Dose-dependent effect
- Ratio IC50 [15]: 6.6
- Ratio IC50 [16]: 2
- Activity [17]: Dose-dependent effect
- IC50 [18]: 2730 nM
- inhibition at 48 h, 20 µM [19]: 47%
- Ratio IC50 [20]: 15.7
- selectivity ratio [21]: 2
- IC50 [22]: 880 nM
- Activity [23]: tde
- Activity [24]: Active
- Ratio IC50 [25]: > 24
- Ratio IC50 [26]: > 9.7
- Ratio IC50 [27]: 12.9
- Ratio IC50 [28]: 2.8
- Ratio IC50 [29]: > 7.3
- IC50 [30]: 5810 nM
- IC50 [31]: 370 nM
- selectivity ratio [32]: 5.9
- Ratio IC50 [33]: 7
- Ratio IC50 [34]: 6.6
- Activity [35]: 34%
- Ratio IC50 [36]: > 44
- Activity [37]: Dose-dependent effect
- Activity [38]: 6%
- IC50 [39]: 2890 nM
- inhibition [40]: Dose-dependent effect
- IC50 ([40]; MDA-MB-231, 48 h): 450 nM
- Activity [41]: Dose-dependent effect
- IC50 [42]: 980 nM
